In ChEMBL document CHEMBL2202972, “Synthesis and biological evaluation of 2-substituted-4-(3',4',5'-trimethoxyphenyl)-5-aryl thiazoles as anticancer agents” (Bioorg Med Chem, 2012):
Active and inactive are the calls of the source. No cut-off for these calls is given here.

Assays:
A549 = test: Resistance ratio of IC50 for human taxol-resistant A549-T12 cells expressing tubulin mutant gene to IC50 for human A549 cells; type: functional
CCRF-CEM [1] = test: Resistance ratio of IC50 for human vinblastine-resistant CEM/VBL100 cells overexpressing P-glycoprotein to IC50 for human CEM cells; type: functional
HeLa [2] = test: Downregulation of Xiap expression in human HeLa cells at 250 to 500 nM after 24 hrs by Western blot analysis; type: functional, cell-based
Outline: (§1)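 HeLa cells treated for 24 or 48 h, washed twice with ice-cold PBS and lysed on ice 30 min; lysates spun at 15000 ×g, 4 °C. Protein (20 μg) resolved by SDS–PAGE on 7.5–15% gels and blotted to PVDF. Specific primary antibodies for 2 h at room temperature, then peroxidase secondary for 60 min, ECL detection. Membranes stripped and reprobed for β-actin as loading control.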

HeLa [3] = test: Downregulation of Mcl-1 expression in human HeLa cells at 250 to 500 nM after 24 hrs by Western blot analysis; type: functional, cell-based; outline: as §1
HeLa [4] = test: Induction of apoptosis in human HeLa cells assessed as appearance of cleaved caspase-8 protein at 250 to 500 nM after 24 to 48 hrs by Western blot analysis; type: functional, cell-based; outline: as §1
HeLa [5] = test: Induction of apoptosis in human HeLa cells assessed as disappearance of uncleaved caspase-2 protein at 250 to 500 nM after 24 to 48 hrs by Western blot analysis; type: functional, cell-based; outline: as §1
HeLa [6] = test: Induction of apoptosis in human HeLa cells assessed as ROS production; type: functional, cell-based
HeLa [7] = test: Induction of apoptosis in human HeLa cells assessed as mitochondrial polarization; type: functional, cell-based
HeLa [8] = test: Induction of apoptosis in human HeLa cells assessed as caspase-3 activation at 250 to 500 nM after 24 to 48 hrs by Western blot analysis; type: functional, cell-based; outline: as §1
HeLa [9] = test: Effect on cyclin B expression in human HeLa cells at 250 to 500 nM after 24 hrs by Western blot analysis; type: functional, cell-based; outline: as §1
[10] = target: T1, M-phase inducer phosphatase 3 (Homo sapiens) (UniProt P30307); test: Induction of cdc25C phosphorylation in human HeLa cells at 250 to 500 nM after 24 to 48 hrs by Western blot analysis; type: cell-based; outline: as §1
T1 sequence (whole entry): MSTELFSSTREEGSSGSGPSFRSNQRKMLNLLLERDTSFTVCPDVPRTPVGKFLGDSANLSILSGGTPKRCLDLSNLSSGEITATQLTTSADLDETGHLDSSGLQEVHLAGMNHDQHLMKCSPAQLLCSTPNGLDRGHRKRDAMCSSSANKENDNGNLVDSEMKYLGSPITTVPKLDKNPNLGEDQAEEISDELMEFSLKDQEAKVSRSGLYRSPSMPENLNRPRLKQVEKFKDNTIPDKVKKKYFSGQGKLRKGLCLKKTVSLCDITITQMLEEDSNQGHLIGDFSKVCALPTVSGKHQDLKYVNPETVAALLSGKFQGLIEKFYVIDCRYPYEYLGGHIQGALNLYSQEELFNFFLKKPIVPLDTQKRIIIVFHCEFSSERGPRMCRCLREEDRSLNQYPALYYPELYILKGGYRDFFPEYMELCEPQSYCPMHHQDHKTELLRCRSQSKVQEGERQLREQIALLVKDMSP

Jurkat [11] = test: Cell cycle arrest in human Jurkat cells assessed as decrease in accumulation of cells at G1 phase after 24 hrs by propidium iodide staining based flow cytometric analysis; type: functional
Outline: (§2)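 HeLa or Jurkat cells (5 × 10⁵, exponential growth) treated 24 h with 31–500 nM compound. Cells fixed in ice-cold 70% ethanol, treated with lysis buffer containing RNase A and 0.1% Triton X-100, then stained with propidium iodide. DNA content measured by flow cytometry to give phase distribution. Mean ± SEM of three independent experiments.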

Jurkat [12] = test: Cell cycle arrest in human Jurkat cells assessed as decrease in accumulation of cells at S phase after 24 hrs by propidium iodide staining based flow cytometric analysis; type: functional; outline: as §2
Jurkat [13] = test: Cell cycle arrest in human Jurkat cells assessed as accumulation of cells at G2/M phase after 24 hrs by propidium iodide staining based flow cytometric analysis; type: functional; outline: as §2
Bos taurus = species: Bos taurus; test: Displacement of [3H]colchicine from tubulin in bovine brain at 5 uM DEAE-cellulose filter method
[14] = Inhibition of bovine brain tubulin polymerization preincubated for 15 mins by turbidimetric analysis; parameters: species or system Bos taurus
Outline: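 Bovine brain tubulin (10 μM) in glutamate buffer preincubated with varying compound concentrations for 15 min at 30 °C, then chilled to 0 °C. GTP 0.4 mM added and mixtures warmed to 30 °C in a spectrophotometer; assembly followed by turbidity at 350 nm.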

[15] = Antiproliferative activity against human vinblastine-resistant CEM/VBL100 cells overexpressing P-glycoprotein after 72 hrs by MTT assay; type: functional, cell-based; conditions: CEM/VBL100, 72 h
CCRF-CEM [16] = test: Antiproliferative activity against human CEM cells after 72 hrs by MTT assay; type: functional, cell-based
[17] = Antiproliferative activity against human doxorubicin-resistant LoVo/DX cells overexpressing P-glycoprotein after 72 hrs by MTT assay; type: functional, cell-based
Outline: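 Resistant sublines cultured under selection: LoVo^Doxo (doxorubicin-resistant LoVo subclone) in complete Ham's F12 with doxorubicin 0.1 μg/mL; A549-T12 in complete DMEM with taxol 12 nM. Seeded at 8 × 10³ per well, 18 h preincubation, then 72 h compound exposure at 37 °C. MTT read-out.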

[18] = Growth inhibition of human resting PBL after 72 hrs by MTT assay; type: cell-based; conditions: resting peripheral blood lymphocytes (PBL)
PBL = test: Growth inhibition of PHA-stimulated human PBL after 72 hrs by MTT assay; type: functional
HL-60 [19] = test: Ratio of compound IC50 to CA-4 IC50 for human HL60 cells after 72 hrs by MTT assay; type: functional
HeLa [20] = test: Ratio of compound IC50 to CA-4 IC50 for human HeLa cells after 72 hrs by MTT assay; type: functional
MCF7 = test: Ratio of CA-4 IC50 to compound IC50 for human MCF7 cells after 72 hrs by MTT assay; type: functional
Jurkat [21] = test: Antiproliferative activity against human Jurkat cells after 72 hrs by MTT assay; type: functional, cell-based
Outline: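 Cells seeded at 8 × 10³ per well and incubated 18 h at 37 °C, 5% CO₂, then exposed to a range of compound concentrations for 72 h at 37 °C. Jurkat and HL-60 were grown in RPMI-1640, the others in DMEM, with penicillin, streptomycin and 10% FBS. DMSO stocks (10 mM); DMSO ≤0.25% final. Viability by MTT. […] Mean ± SE of ≥3 independent experiments.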

HL-60 [22] = test: Antiproliferative activity against human HL60 cells after 72 hrs by MTT assay; type: functional, cell-based; conditions: HL-60, 72 h
HeLa [23] = test: Antiproliferative activity against human HeLa cells after 72 hrs by MTT assay; type: functional, cell-based
HeLa [24] = test: Induction of survivin phosphorylation at Thr34 in human HeLa cells at 250 to 500 nM after 24 to 48 hrs by Western blot analysis

## CCOc1ccc(-c2sc(NC)nc2-c2cc(OC)c(OC)c(OC)c2)cc1
A549
  Ratio IC50: 0.5
CCRF-CEM [1]
  Ratio IC50: 2.9
HeLa [2]
  Activity: Active
HeLa [3]
  Activity: Active
HeLa [4]
  Activity: Active
HeLa [5]
  Activity: Active
HeLa [6]
  Activity: Active
HeLa [7]
  Activity: Active
HeLa [8]
  Activity: Active
HeLa [9]
  Activity: inactive
[10]
  Activity: Active
Jurkat [11]
  Activity: Dose-dependent effect
Jurkat [12]
  Activity: Dose-dependent effect
Jurkat [13]
  Activity: Dose-dependent effect
Bos taurus
  inhibition: 83%
[14]
  IC50: 890 nM
[15]
  IC50: 1.2 nM
CCRF-CEM [16]
  IC50: 0.8 nM
[17]
  IC50: 14.5 nM
[18]
  GI50 at 72 h: 443 nM
PBL
  GI50: 120 nM
HL-60 [19]
  Ratio IC50: 2
HeLa [20]
  Ratio IC50: 2
MCF7
  Ratio IC50: 15
Jurkat [21]
  IC50: 1.7 nM
HL-60 [22]
  IC50: 1.8 nM
HeLa [23]
  IC50: 13.2 nM
HeLa [24]
  Activity: Active
